The source made the active and inactive calls. The rule behind the calls is not given here. Positions of bridges follow the written chain, without caps; N, C: chain ends. Residues, ends and D or L forms follow the SMILES beside them.
Tests used:
[1] = tested on: CT26; test: Antimetastatic activity against GFP-fused mouse CT26 cells allografted in Balb/c mouse assessed as reduction in relative fluorescence at 11.3 mg/kg, ip administered daily for 15 days by fluorescence-based assay; format: functional; settings: 360 h
In short: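 Lung metastasis model: male Balb/c mice (~20 g, 6/group) given 10^6 GFP-CT-26 cells i.v. with peptide or saline, daily i.p. dosing Day 1–15, sacrificed Day 16. Resected lungs imaged for GFP with 488 nm excitation, emission 520; signal collected over 20×20 mm2 per lung; non-implanted normal group used for background subtraction.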

[2] = target: Urokinase-type plasminogen activator (Mus musculus) (UniProt P06869); test: Potency index, ratio of Ki for LD1 to Ki for test compound for inhibition of mouse uPA preincubated for 15 mins followed by chromogenic substrate addition
Chain of Urokinase-type plasminogen activator (Mus musculus) (P06869 21-178 limits assumed): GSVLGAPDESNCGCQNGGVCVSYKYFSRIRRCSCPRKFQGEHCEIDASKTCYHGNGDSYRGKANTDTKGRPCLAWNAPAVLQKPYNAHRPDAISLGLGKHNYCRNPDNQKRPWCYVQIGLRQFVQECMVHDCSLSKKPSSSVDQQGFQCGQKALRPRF
Chain of Urokinase-type plasminogen activator (Mus musculus) (P06869 180-433 limits assumed): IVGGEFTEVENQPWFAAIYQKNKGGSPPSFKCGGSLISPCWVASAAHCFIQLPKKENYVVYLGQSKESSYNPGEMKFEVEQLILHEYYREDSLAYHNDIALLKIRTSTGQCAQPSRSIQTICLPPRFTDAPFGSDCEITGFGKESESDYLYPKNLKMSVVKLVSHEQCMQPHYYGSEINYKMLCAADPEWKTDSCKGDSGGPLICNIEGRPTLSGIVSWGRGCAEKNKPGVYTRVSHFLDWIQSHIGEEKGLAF

[3] = target: Tissue-type plasminogen activator (Mus musculus, UniProt P11214); test: Inhibition of mouse tissue-type plasminogen activator preincubated for 15 mins followed by chromogenic substrate addition
Chain of Tissue-type plasminogen activator (P11214 whole entry): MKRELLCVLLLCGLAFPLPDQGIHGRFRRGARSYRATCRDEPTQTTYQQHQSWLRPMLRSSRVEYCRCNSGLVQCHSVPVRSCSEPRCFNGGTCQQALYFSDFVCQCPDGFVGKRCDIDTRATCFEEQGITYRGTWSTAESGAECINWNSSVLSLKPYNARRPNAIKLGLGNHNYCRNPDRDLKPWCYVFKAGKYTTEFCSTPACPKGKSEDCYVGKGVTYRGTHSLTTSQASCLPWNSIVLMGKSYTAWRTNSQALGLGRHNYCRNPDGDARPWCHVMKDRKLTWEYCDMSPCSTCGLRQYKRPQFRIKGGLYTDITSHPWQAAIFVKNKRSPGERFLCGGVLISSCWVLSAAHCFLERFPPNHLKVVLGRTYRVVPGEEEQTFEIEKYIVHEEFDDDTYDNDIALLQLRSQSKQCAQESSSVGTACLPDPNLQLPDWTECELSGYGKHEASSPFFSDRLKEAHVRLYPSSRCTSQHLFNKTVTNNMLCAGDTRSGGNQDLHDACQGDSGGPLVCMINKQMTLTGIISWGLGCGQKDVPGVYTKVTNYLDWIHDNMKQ

[4] = target: Plasma kallikrein (Mus musculus, UniProt P26262); test: Inhibition of mouse plasma kallikrein preincubated for 15 mins followed by chromogenic substrate addition
Chain of Plasma kallikrein (Mus musculus, UniProt P26262) (P26262 20-390 limits assumed): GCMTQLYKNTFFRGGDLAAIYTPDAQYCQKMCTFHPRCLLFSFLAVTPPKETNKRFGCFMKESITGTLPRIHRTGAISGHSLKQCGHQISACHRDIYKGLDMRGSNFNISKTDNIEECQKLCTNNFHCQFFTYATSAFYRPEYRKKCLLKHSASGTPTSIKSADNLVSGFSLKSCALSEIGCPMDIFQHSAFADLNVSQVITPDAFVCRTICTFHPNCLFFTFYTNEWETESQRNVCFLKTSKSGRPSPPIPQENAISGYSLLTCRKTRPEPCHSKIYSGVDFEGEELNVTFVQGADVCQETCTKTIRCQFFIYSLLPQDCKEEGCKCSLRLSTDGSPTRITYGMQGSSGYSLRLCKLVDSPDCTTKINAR
Chain of Plasma kallikrein (Mus musculus, UniProt P26262) (P26262 391-638 limits assumed): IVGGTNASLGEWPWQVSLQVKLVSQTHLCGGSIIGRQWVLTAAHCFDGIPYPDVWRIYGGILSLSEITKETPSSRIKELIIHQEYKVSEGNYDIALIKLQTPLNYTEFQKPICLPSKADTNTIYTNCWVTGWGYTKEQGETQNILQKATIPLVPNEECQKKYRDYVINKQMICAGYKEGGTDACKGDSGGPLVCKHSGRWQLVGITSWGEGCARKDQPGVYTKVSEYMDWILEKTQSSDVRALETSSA

[5] = target: Vitamin K-dependent protein C (Homo sapiens, UniProt P04070); test: Inhibition of human activated protein C preincubated for 15 mins followed by chromogenic substrate addition
Chain of Vitamin K-dependent protein C (P04070 43-197 limits assumed): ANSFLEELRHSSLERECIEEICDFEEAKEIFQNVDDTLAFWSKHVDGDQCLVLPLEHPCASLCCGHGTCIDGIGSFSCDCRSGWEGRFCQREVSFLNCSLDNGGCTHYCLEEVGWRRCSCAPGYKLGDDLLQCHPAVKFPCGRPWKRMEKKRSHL
Chain of Vitamin K-dependent protein C (P04070 212-461 limits assumed): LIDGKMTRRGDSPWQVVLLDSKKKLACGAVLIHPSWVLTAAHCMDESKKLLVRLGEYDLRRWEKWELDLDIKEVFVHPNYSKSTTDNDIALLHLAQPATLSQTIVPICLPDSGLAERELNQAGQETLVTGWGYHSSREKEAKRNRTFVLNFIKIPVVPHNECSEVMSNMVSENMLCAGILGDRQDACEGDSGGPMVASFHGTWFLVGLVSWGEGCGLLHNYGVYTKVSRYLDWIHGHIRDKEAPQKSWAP

[6] = tested on: CT26; test: Antimetastatic activity against mouse CT26 cells allografted in Balb/c mouse at 11.3 mg/kg, ip administered daily for 15 days by hematoxylin and eosin staining -based assay; format: functional, organism-based
In short: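 Lungs from male Balb/c given 10^6 GFP-CT-26 cells iv, with daily ip dosing on Days 1–15, were harvested on Day 16. Formalin-fixed, paraffin-embedded sections were stained with H&E for histology, with non-implanted lungs as comparison.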

[7] = target: T1, Suppressor of tumorigenicity 14 protein (Homo sapiens, UniProt Q9Y5Y6); test: Inhibition of human matriptase preincubated for 15 mins followed by chromogenic substrate addition
T1 sequence (Q9Y5Y6 whole entry): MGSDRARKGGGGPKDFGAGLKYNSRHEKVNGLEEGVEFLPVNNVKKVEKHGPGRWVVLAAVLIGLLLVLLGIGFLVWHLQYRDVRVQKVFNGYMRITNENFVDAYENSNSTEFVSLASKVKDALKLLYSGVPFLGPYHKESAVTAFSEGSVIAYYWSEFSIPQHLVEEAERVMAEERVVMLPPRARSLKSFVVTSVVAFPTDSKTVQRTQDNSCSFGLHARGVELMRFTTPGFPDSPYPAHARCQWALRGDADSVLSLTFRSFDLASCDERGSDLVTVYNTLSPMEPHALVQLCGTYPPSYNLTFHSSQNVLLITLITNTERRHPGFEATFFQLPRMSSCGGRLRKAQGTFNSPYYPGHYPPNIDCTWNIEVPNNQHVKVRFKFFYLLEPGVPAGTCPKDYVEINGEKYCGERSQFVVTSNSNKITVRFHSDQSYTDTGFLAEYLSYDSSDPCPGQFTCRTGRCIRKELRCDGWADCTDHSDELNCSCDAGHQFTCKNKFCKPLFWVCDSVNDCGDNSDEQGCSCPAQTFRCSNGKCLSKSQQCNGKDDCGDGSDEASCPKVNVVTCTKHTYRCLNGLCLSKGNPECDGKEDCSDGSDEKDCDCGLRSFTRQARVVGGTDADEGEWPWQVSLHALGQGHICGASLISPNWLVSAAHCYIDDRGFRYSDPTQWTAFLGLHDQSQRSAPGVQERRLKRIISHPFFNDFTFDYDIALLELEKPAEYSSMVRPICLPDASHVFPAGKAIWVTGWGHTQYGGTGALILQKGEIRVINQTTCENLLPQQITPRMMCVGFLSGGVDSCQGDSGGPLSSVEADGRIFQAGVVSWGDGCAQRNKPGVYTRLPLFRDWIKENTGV

[8] = Inhibition of mouse trypsin preincubated for 15 mins followed by chromogenic substrate addition
[9] = tested on: CT26; test: Anti-tumor activity against GFP expressing mouse CT26 cells allografted in Balb/c mouse assessed as tumor growth inhibition at 11.3 mg/kg, ip administered daily for 15 days and measured on day 16 […]; format: functional; settings: read-out: TGI
In short: (§1)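 CT-26 cells implanted subcutaneously in right flank of Balb/c mice; once tumors reached about 150~200 mm3, daily intraperitoneal dosing with peptide or saline for 15 days. Mice sacrificed on Day 16; tumors resected and weighed; tumor growth reduction relative to saline group.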

[10] = target: Plasma kallikrein (Homo sapiens, UniProt P03952); test: Inhibition of human plasma kallikrein preincubated for 15 mins followed by chromogenic substrate addition
Chain of Plasma kallikrein (Homo sapiens, UniProt P03952) (P03952 20-390 limits assumed): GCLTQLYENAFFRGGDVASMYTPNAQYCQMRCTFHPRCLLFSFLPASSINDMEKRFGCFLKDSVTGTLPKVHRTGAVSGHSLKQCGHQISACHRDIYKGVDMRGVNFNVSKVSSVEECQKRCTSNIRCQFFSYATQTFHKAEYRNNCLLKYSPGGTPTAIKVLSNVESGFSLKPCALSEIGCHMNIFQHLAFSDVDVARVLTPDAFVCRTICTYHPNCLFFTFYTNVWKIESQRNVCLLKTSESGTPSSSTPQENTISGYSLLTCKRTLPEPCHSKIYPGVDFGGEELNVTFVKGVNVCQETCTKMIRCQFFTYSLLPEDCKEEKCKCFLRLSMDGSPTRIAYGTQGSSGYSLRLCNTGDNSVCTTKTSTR
Chain of Plasma kallikrein (Homo sapiens, UniProt P03952) (P03952 391-638 limits assumed): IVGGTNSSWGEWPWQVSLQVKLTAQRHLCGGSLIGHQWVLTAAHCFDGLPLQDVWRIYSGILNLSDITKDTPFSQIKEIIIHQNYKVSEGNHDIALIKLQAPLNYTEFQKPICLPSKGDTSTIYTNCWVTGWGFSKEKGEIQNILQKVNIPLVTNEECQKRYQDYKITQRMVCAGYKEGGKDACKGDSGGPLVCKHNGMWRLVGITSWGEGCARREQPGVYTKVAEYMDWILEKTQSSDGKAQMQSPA

[11] = tested on: CT26; test: Antimetastatic activity against GFP-fused mouse CT26 cells allografted in Balb/c mouse assessed as reduction in relative fluorescence at 1.13 mg/kg, ip administered daily for 15 days by fluorescence-based assay; format: functional, organism-based
In short: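 After iv GFP-CT-26 implantation (10^6 cells) in male Balb/c and daily ip dosing Days 1–15, lungs were removed on Day 16. Whole-lung GFP was imaged with 488 nm excitation (em 520) and quantified over a 20×20 mm2 area per lung. Non-implanted lungs served as background.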

[12] = target: Plasminogen (Mus musculus, UniProt P20918); test: Inhibition of mouse plasmin preincubated for 15 mins followed by chromogenic substrate addition
Chain of Plasminogen (P20918 98-581 limits assumed): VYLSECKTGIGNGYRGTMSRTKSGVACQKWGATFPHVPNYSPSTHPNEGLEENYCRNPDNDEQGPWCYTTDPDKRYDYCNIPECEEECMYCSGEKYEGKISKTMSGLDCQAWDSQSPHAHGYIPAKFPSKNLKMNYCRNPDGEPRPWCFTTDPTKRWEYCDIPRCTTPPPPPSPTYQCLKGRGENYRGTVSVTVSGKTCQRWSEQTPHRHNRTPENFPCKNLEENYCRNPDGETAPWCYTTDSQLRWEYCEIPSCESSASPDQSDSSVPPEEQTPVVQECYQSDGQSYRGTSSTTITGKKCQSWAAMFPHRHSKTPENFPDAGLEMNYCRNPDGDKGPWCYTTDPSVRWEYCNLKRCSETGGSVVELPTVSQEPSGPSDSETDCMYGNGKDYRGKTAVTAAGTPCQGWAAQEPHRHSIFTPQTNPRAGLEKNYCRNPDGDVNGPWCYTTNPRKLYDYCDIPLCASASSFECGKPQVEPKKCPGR
Chain of Plasminogen (P20918 582-812 limits assumed): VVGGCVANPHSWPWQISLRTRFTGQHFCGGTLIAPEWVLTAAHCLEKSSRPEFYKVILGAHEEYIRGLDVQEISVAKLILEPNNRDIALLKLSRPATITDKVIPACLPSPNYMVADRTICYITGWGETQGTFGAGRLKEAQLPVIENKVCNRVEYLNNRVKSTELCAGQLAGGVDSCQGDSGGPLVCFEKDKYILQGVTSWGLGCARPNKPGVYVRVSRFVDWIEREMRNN

[13] = target: Prothrombin (Mus musculus, UniProt P19221); test: Inhibition of mouse thrombin preincubated for 15 mins followed by chromogenic substrate addition
[14] = tested on: CT26; test: Anti-tumor activity against […] mouse CT26 cells allografted in Balb/c mouse assessed as tumor growth inhibition at 1.13 mg/kg, ip administered daily for 15 days and measured on day 16 […]; format: functional; settings: read-out: TGI; in short: as §1
[15] = Drug level in blood of GFP-fused mouse CT26 cells allografted in Balb/c mouse at 11.3 mg/kg, ip administered daily for 15 days; format: ADME, organism-based; settings: read-out: Drug uptake

With `CC[C@H](C)[C@@H]1NC(=O)[C@H](Cc2ccc(O)cc2)NC(=O)[C@H](CCCNC(=N)N)NC(=O)[C@H](CO)NC(=O)[C@H](Cc2ccc(O)cc2)NC(=O)[C@H](C)NC(=O)[C@@H]2CCCN2C(=O)[C@@H](N)CSSC[C@@H](C(=O)O)NC(=O)CNC1=O` (H-CPAYSRYIGC-OH; disulfide 1-10) the inhibition in vivo at 11.3 mg/kg [1] was 50%, the Ratio Ki [2] was 81 and the Ki [3] was greater than 25 µM. The Ki [4] was greater than 25 µM, the Ki [5] was greater than 25 µM and the Activity [6] was “Active”. It also gave a Ki [7] greater than 25 µM, a Ki [8] of 2100 nM and an inhibition in vivo at 11.3 mg/kg [9] of 56.8%. For the same compound, the Ki [10] was greater than 25 µM, the Activity [11] was “inactive” and the Ki [12] was greater than 25 µM. For the same compound, the Ki [13] was greater than 25 µM, the inhibition in vivo at 1.13 mg/kg [14] was 36.1% and the concentration at 360 h [15] was 100 µM.

— ChEMBL document CHEMBL4422663, “Suppression of Tumor Growth and Metastases by Targeted Intervention in Urokinase Activity with Cyclic Peptides” (J Med Chem, 2019)
